# Reference: PubChem BioAssay AID623961 (The Scripps Research Institute Molecular Screening Center, 2012)
# Values joined by “and” are separate entries in the source; they are usually repeats but may differ in a detail not shown here. Equal entries are not always repeated. Active and inactive are the calls of the source.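 Rule for the calls: active = mean cell viability below 80%; inactive = the rest.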
# Test system: Huh-7.5 Rluc-replicon viability, CellTiter-Glo ATP, 72 h
# Test: Huh-7.5 replicon viability loss – cell-based, luminescence, cytotoxicity control for HCV NS3 helicase inhibitor project, late-stage follow-up (AID 623961)
# Settings: at 10 µM; stronger effect = lower value
# Procedure, shortened: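 Assay system – Huh-7.5 human hepatoma cells harboring HCV Renilla luciferase replicon · Incubation – cell attachment 4-5 h, compound exposure 72 h at 37 °C, 5% CO2 · Detection – ATP-dependent luminescence, 30 min lysis at 23 °C, 1 s read · Measure – average percent cell viability · Buffer or medium – fresh growth medium at readout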
row,SMILES,viability
1,Cc1ccc2nc(-c3ccc4nc(-c5ccc(NC(=O)c6ccc(NC(=O)OCC7c8ccccc8-c8ccccc87)cc6)cc5)sc4c3)sc2c1S(=O)(=O)O,92% (inactive)
2,Cc1ccc2nc(-c3ccc4nc(-c5ccc(NC(=O)c6ccc(Cl)cc6)cc5)sc4c3)sc2c1S(=O)(=O)O,84% (inactive)
3,Cc1ccc2nc(-c3ccc4nc(-c5ccc(NC(=O)c6ccc(C(F)(F)F)c(F)c6)cc5)sc4c3)sc2c1S(=O)(=O)O,129% (inactive)
4,CCN(CC)c1ccc(-c2nc3ccc(C)c(S(=O)(=O)O)c3s2)cc1,99% (inactive)
5,Cc1ccc2nc(-c3ccc(NC(=O)c4ccc(C(F)(F)F)cc4)cc3)sc2c1S(=O)(=O)O,102% (inactive)
6,Cc1ccc2nc(-c3ccc4nc(-c5ccc(NC(=O)c6ccc7nc(-c8ccc(N)cc8)sc7c6)cc5)sc4c3)sc2c1S(=O)(=O)O,85% (inactive)
7,Cc1ccc2nc(-c3ccc4nc(-c5ccc(NC(=O)c6ccc(N)cc6)cc5)sc4c3)sc2c1S(=O)(=O)O,93% (inactive)
8,CCN(CC)c1ccc(-c2nc3ccc(-c4nc5ccc(C)c(S(=O)(=O)O)c5s4)cc3s2)cc1,96% (inactive)
9,Cc1ccc2nc(-c3ccc(NC(=O)c4ccc(N)cc4)cc3)sc2c1S(=O)(=O)O,103% (inactive)
10,Cc1ccc2nc(-c3ccc4nc(-c5ccc(NC(=O)c6ccc(F)cc6)cc5)sc4c3)sc2c1S(=O)(=O)O,94% (inactive)
11,Cc1ccc2nc(-c3ccc4nc(-c5ccc(NC(=O)c6ccc(N(C)C)cc6)cc5)sc4c3)sc2c1S(=O)(=O)O,94% (inactive)
12,Cc1ccc2nc(-c3ccc4nc(-c5ccc(NC(=O)c6ccncc6)cc5)sc4c3)sc2c1S(=O)(=O)O,117% (inactive)
13,Cc1ccc2nc(-c3ccc4nc(-c5ccc(N(C)C(=O)c6ccc7ccccc7c6)cc5)sc4c3)sc2c1S(=O)(=O)O,101% (inactive)
14,COc1ccc2sc(NC(=O)c3ccc4ncsc4c3)nc2c1,50%
15,Cc1ccc2nc(-c3ccc4nc(-c5ccc(NC(=O)c6cc(C(F)(F)F)ccc6F)cc5)sc4c3)sc2c1S(=O)(=O)O,132% (inactive)
16,Cc1ccc2nc(-c3ccc4nc(-c5ccc(NC(=O)c6cc(F)ccc6C(F)(F)F)cc5)sc4c3)sc2c1S(=O)(=O)O,118% (inactive)
17,CN1CCN(Cc2cc(CN3CCN(C)CC3)c(O)c(=O)c(CN3CCN(C)CC3)c2)CC1,69%
18,Cc1ccc2nc(-c3ccc4nc(-c5ccc(NC(=O)c6ccccc6C(F)(F)F)cc5)sc4c3)sc2c1S(=O)(=O)O,112% (inactive)
19,Cc1ccc2nc(-c3ccc4nc(-c5ccc(NC(=O)Nc6ccccc6)cc5)sc4c3)sc2c1S(=O)(=O)O,108% (inactive)
20,Cc1ccc2nc(-c3ccc4nc(-c5ccc(NC(=O)c6ccc(Br)cc6)cc5)sc4c3)sc2c1S(=O)(=O)O,113% (inactive)
21,Cc1ccc2nc(-c3ccc4nc(-c5ccc(NC(=O)c6ccccc6)cc5)sc4c3)sc2c1S(=O)(=O)O,88% (inactive)
22,Cc1ccc(NC(=O)Nc2ccc(-c3nc4ccc(-c5nc6ccc(C)c(S(=O)(=O)O)c6s5)cc4s3)cc2)cc1,93% (inactive)
23,Cc1ccc2nc(-c3ccc4nc(-c5ccc(N)cc5)sc4c3)sc2c1S(=O)(=O)O,85% (inactive) and 105% (inactive) and 95% (inactive)
24,Cc1ccc2nc(-c3ccc(NC(=O)c4ccc(NC(=S)Nc5ccccc5)cc4)cc3)sc2c1S(=O)(=O)O,106% (inactive)
25,COc1ccc(S(=O)(=O)Nc2ccc(-c3nc4ccc(-c5nc6ccc(C)c(S(=O)(=O)O)c6s5)cc4s3)cc2)cc1,75%
26,COc1ccc(NC(=O)Nc2ccc(-c3nc4ccc(-c5nc6ccc(C)c(S(=O)(=O)O)c6s5)cc4s3)cc2)cc1,99% (inactive)

row,SMILES,viability
1,Cc1ccc2nc(-c3ccc4nc(-c5ccc(NC(=O)c6ccc(C(C)(C)C)cc6)cc5)sc4c3)sc2c1S(=O)(=O)O,87% (inactive)
2,Cc1cc2sc(-c3ccc4nc(-c5ccc(N)cc5)sc4c3)nc2cc1S(=O)(=O)O,87% (inactive)
3,CCOc1ccc2c(NNC(=O)c3cnccn3)c3c(nc2c1)CCCC3,31%
4,COc1cccc2c(=O)c3cc(Cl)cc(C(=O)Nc4cc(Cl)ccn4)c3[nH]c12,79%
5,Cc1ccc2nc(-c3ccc4nc(-c5ccc(NS(=O)(=O)c6ccc(C(F)(F)F)cc6)cc5)sc4c3)sc2c1S(=O)(=O)O,101% (inactive)
6,Cc1ccc2nc(-c3ccc(NC(=O)c4ccc(NC(=O)c5ccccc5)cc4)cc3)sc2c1S(=O)(=O)O,115% (inactive)
7,Cc1ccc2nc(-c3ccc4nc(-c5ccc(NC(=O)c6ccc(C(F)(F)F)cc6)cc5)sc4c3)sc2c1S(=O)(=O)O,90% (inactive)
8,Cc1ccc2nc(-c3ccc4nc(-c5ccc(NC(=O)c6ccc7nc(-c8ccc(NC(=O)OCC9c%10ccccc%10-c%10ccccc%109)cc8)sc7c6)cc5)sc4c3)sc2c1S(=O)(=O)O,90% (inactive) and 95% (inactive)
9,Cc1ccc2nc(-c3ccc(N)cc3)sc2c1S(=O)(=O)O,104% (inactive)
10,Cc1ccc2nc(-c3ccc4nc(-c5ccc(NCc6ccccc6)cc5)sc4c3)sc2c1S(=O)(=O)O,109% (inactive)
11,Cc1ccc2nc(-c3ccc4nc(-c5ccc(NC(=O)Nc6ccc(C(F)(F)F)cc6)cc5)sc4c3)sc2c1S(=O)(=O)O,99% (inactive)
12,Cc1ccc2nc(-c3ccc4nc(-c5ccc(NC(=O)c6c(F)cccc6C(F)(F)F)cc5)sc4c3)sc2c1S(=O)(=O)O,122% (inactive)
13,Cc1ccc2nc(-c3ccc4nc(-c5ccc6nc(-c7ccc(N)cc7)sc6c5)sc4c3)sc2c1S(=O)(=O)O (tested in a mixture with another compound),98% (inactive)
14,O=C(Nc1ccc(-c2nc3ccccc3[nH]2)cc1)c1ccc2ncsc2c1,96% (inactive)
15,NS(=O)(=O)c1ccc2nc(NC(=O)c3ccc4ncsc4c3)sc2c1,94% (inactive)
16,Cc1ccc2nc(-c3ccc(NC(=O)c4ccc(NC(=O)c5ccc(N)cc5)cc4)cc3)sc2c1S(=O)(=O)O,112% (inactive)
17,O=C(Nc1nc2ccc(Br)cc2s1)c1ccc2ncsc2c1,89% (inactive)
18,O=C(CCCCCCC(=O)Nc1ccc(-c2nc3ccccc3[nH]2)cc1)Nc1ccc(-c2nc3ccccc3[nH]2)cc1,31%
19,Cc1ccc2nc(-c3ccc4nc(NC(=O)c5ccc6ncoc6c5)sc4c3)sc2c1,28%
20,Cc1ccc2c(sc(-c3ccc4c(c3)sc(-c3ccc5c(c3)sc(-c3ccc(N(C)C)cc3)[n+]5C)[n+]4C)[n+]2C)c1S(=O)(=O)O (tested in a mixture with another compound),83% (inactive)
21,Cc1ccc2nc(-c3ccc(NC(=O)c4ccc(NS(=O)(=O)c5ccccc5)cc4)cc3)sc2c1S(=O)(=O)O,119% (inactive)
22,Cc1ccc2nc(-c3ccc4nc(-c5ccc6nc(-c7ccc(N)cc7)sc6c5)sc4c3)sc2c1S(=O)(=O)O,91% (inactive)
23,CC(=O)Nc1ccc(-c2nc3ccc(-c4nc5ccc(C)c(S(=O)(=O)O)c5s4)cc3s2)cc1,102% (inactive)
24,Cc1ccc2nc(-c3ccc(NC(=O)c4ccc(NC(=O)c5ccc(NC(=O)OCC6c7ccccc7-c7ccccc76)cc5)cc4)cc3)sc2c1S(=O)(=O)O,113% (inactive)
25,Cc1ccc2nc(-c3ccc4nc(-c5ccc6nc(-c7ccc8nc(-c9ccc(N)cc9)sc8c7)sc6c5)sc4c3)sc2c1S(=O)(=O)O,94% (inactive) and 83% (inactive)
